An excerpt weighted towards active compounds, which were near 2.3% of everything screened.
Rtt109 Vps75: C. albicans Rtt109 histone acetyltransferase inhibition | purified Rtt109/Vps75, ThioGlo CoA-SH fluorescence, 4 h | inhibition, % at 34.9 µM | hit rate 0.16% among 330,000;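 active = inhibition of at least 50% in every replicate; inconclusive = best replicate reaches 50% inhibition but some replicates fall short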
Target sequence (Q5AAJ8 whole entry, looked up): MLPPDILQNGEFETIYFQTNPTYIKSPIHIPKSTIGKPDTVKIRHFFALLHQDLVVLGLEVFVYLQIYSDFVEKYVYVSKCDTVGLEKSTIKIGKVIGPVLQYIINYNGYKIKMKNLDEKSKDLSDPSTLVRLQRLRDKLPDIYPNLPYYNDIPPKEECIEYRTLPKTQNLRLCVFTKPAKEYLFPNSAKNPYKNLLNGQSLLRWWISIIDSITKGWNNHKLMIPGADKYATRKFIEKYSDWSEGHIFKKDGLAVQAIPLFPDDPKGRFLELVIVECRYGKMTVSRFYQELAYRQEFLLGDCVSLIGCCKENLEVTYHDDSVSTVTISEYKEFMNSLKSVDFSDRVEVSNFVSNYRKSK
Arrestin-AP2 inh: inhibitors of human beta-arrestin and AP2 interaction; FITC-arrestin peptide / GST-AP2 beads, flow cytometry; AP2 beta2 appendage carries R879A mutation; inhibition, % at 10 µM; hit rate 0.31% among 340,000; AID 504490;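 active = inhibition above a set limit, near 3 SD of compounds lacking own fluorescence, cut at about 54% in these data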;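 note: plate controls were DMSO wells for no effect and 5 µM unlabelled arrestin peptide for full effect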
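System: GST-tagged AP2 beta2-adaptin appendage (R879A) on 4 µm glutathione beads / Reagent: FITC-arrestin peptide, 50 nM / Detection: HyperCyt-sampled flow cytometry, FL1 channel, ex 488/em 535 nm / Timing: 12 min plus 1 h, RT / Buffer or medium: PBS plus Tween 20 (0.05%) and BSA (0.1%)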
PAX8 inh HTS: inhibitors of PAX8 transcriptional activity in RMG-I cells. RMG-I TPO-luciferase reporter, SteadyGlo, 24 h. inhibition, % at 12.6 µM. hit rate 1.2% among 360,000. AID 652154;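 active = mean replicate inhibition at least 60% with every replicate also reaching 60%; inconclusive = only one of the two criteria is met; inactive = mean below 60% and not all replicates reaching 60%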;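 note: luciferase light reporting Pax8 driven TPO promoter activity; plate controls were median of neutral control wells for no effect and mitoxantrone controls for full effect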
Env fusion inh: inhibitors of HIV Env-mediated cell fusion; HeLa-JRFL Env/CEM21 cell fusion, luciferase; inhibition, % at 12.3 µM; hit rate 1.1% among 360,000;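 active = mean replicate inhibition score of at least 50 and every replicate individually at or above 50; inconclusive = only one of the two criteria met; inactive = mean below 50 and not all replicates reaching 50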;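 note: 0% = plate neutral controls and 100% = maraviroc near 300 nM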
PfHsp90 set2: inhibits growth of yeast expressing Plasmodium falciparum Hsp90. hit rate 0.32% among 310,000. S. cerevisiae expressing PfHsp90, BacTiter-Glo ATP, 48 h; yeast lacking PDR1 and PDR3 efflux regulators. AID 504621. inhibition, % at 9.4 µM;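 active = every replicate shows inhibition above about 80%, whatever the replicate mean, limit read from the data; inconclusive = mean inhibition reaches the set limit but some replicate falls short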;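 note: 0% = DMSO neutral controls and 100% = 20 µM radicicol positive controls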
Glyco luc inh: blocks N-linked glycosylation in D54 reporter cells; D54 ERlucT glycosylation luciferase reporter, 24 h; percent of 100 nM tunicamycin response; reporter increase, % at 12.5 µM; hit rate 0.23% among 360,000;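 active = mean luciferase reporter signal, scaled so untreated is 0 and the glycosylation-blocking control 100, at or above a set limit in every replicate; inconclusive = mean reaches the limit but not every replicate does; inactive = mean below the limit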;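 note: luciferase carries N-glycosylation sites so blocking glycosylation raises the light; 0% = median of neutral control wells and 100% = median of 100 nM tunicamycin wells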
* hit, by the source's call; i = inactive; u = inconclusive; x = no result given; [ ] = dose if it differs, or a comment.

SMILES | Rtt109 Vps75 | Arrestin-AP2 inh | PAX8 inh HTS | Env fusion inh | PfHsp90 set2 | Glyco luc inh
COc1ccc(NC(=O)Nc2ccc3c(c2)C(=O)N([C@H](C)CO)C[C@H](C)[C@@H](CN(C)C(=O)c2ccccc2)OCCCC[C@H](C)O3)cc1 | x | x | 4.2 | -50.1[16.7 µM] | x | x
Oc1ccc(C[C@H]2CNC(=S)N2CC2CCCN2C[C@H](Cc2ccc(O)cc2)N2C[C@H](Cc3ccccc3)N(CC3CCCCCC3)C2=S)cc1 (stereo partly drawn) | 3.1 | -4.0 | 90.0* | 60.6* | -6.3 | -7.5
COc1ccc(/C=C2\CCC(C3CCCC3)C2=O)cc1 (stereo not drawn) | 0.1 | -5.2 | -86.5 | -36.8 | 19.9 | -9.7
CN1C(=O)c2cc(NC(=O)c3ccccc3)ccc2OC[C@@H]2O[C@H](CC(=O)O)CC[C@@H]21 | x | x | 3.9 | 12.3[16.7 µM] | x | x
CC12CCC(=O)N1C(C(=O)OCC(=O)Nc1cccc(S(=O)(=O)N3CCCCCC3)c1)CS2 (stereo not drawn) | -5.6 | 3.1 | 84.2* | x | -9.7 | 0.4
O=C(C[C@@H]1CC[C@@H]2[C@H](COC[C@@H](O)CN2C(=O)c2ccc(F)cc2)O1)NCCCN1CCOCC1 | x | x | 13.3 | x | x | x
O=C(Nc1ccc([N+](=O)[O-])cc1)C1CC1(c1ccccc1)c1ccccc1 (stereo not drawn) | -0.1 | 47.9 | 19.5 | 9.1 | 0.2 | -7.6
Cc1c(C(=O)OC2CCCC2)[nH]c2c1C(=O)CC(c1ccco1)C2 (stereo not drawn) | -1.2 | 0.4 | 76.1* | -411.4 | -33.1 | 4.6
Cc1noc(C)c1NC(=O)Nc1cccc2c1O[C@@H](CN(C)Cc1ccccc1)[C@@H](C)CN([C@H](C)CO)C2=O | x | x | -9.5 | -3.9[16.7 µM] | x | x
CC(C)c1onc(C(=O)N2CCN(C(c3ccccc3)c3ccccc3)CC2)c1[N+](=O)[O-] | 15.6 | 10.3 | 83.8* | -25.4 | 10.8 | 0.8
O=C(NCCCN1CCOCC1)c1cc(-c2cccs2)on1 | 2.7 | 4.7 | x | x | 7.5 | 45.7*
COc1ccc(NC(=O)CNS(=O)(=O)c2cccs2)c(OC)c1 | 62.6* | 3.4 | x | x | x | 1.5
NC(Cc1ccc(C(F)(F)F)cc1)c1csc(NC(=O)Nc2ccccc2)n1 (stereo not drawn) | x | x | -3.8 | 77.7* | x | -2.6
O=C(Nc1ccccc1C(=O)NCc1ccco1)Nc1cccc2ccccc12 | 5.6 | 9.4 | 61.3* | 2.4 | 18.0 | 6.0
Cc1ccc(/C=C2\SC(=S)N(CCCC(=O)NNC(=O)c3ccccc3O)C2=O)cc1 | -3.7 | -1.0 | 63.7* | 95.8* | -3.4 | -7.8
Cc1noc(C)c1S(=O)(=O)N(C)C[C@@H]1Oc2ccc(NC(=O)Nc3cccc4ccccc34)cc2CC(=O)N([C@H](C)CO)C[C@H]1C | x | x | -9.8 | 0.9[16.7 µM] | x | x
C[C@@H]1CCCCO[C@@H](CN(C)C(=O)CCCN(C)C)[C@H](C)CN([C@H](C)CO)C(=O)c2cc(NC(=O)NC3CCCCC3)ccc2O1 | x | x | -17.3 | -1.6[16.7 µM] | x | x
CCC(=O)N(C)C[C@@H]1Oc2ncc(Br)cc2C(=O)N([C@@H](C)CO)C[C@@H]1C | x | x | x | 9.3[16.7 µM] | x | x
O=C1[C@H]2[C@@H](c3ccc(Cl)cc3)N3C(=O)N(c4cccc(Br)c4)C(=O)[C@@]3(Cc3ccc(Cl)cc3)[C@H]2C(=O)N1C1CCCCC1 | 1.0 | 1.9 | 19.3 | 82.5* | -25.5 | 0.0
COc1ccccc1NC(=O)N1CCCCN2[C@H](CO)[C@H](c3ccc(-c4ccc(C)cc4)cc3)[C@H]2C1 | x | x | 80.4* | x | x | x
CCOc1ccc(CCNC(=O)CCC(=O)c2cccs2)cc1OCC | -4.8 | -3.0 | 13.2 | -24.7 | -2.7 | 1.2
C[C@H]1CCCCO[C@@H](CN(C)Cc2ccc(C(F)(F)F)cc2)[C@@H](C)CN([C@@H](C)CO)C(=O)c2cc(NC(=O)C3CCCCC3)ccc2O1 | x | x | -19.8 | 19.3[16.7 µM] | x | x
COc1ccc(C(=O)Nc2cccc(/C=C/c3nc4ccccc4c(=O)[nH]3)c2)cc1 | 2.6 | 18.6 | 63.8* | 38.7 | -11.3 | -10.6
O=C1/C(=C\c2ccc(O)c(O)c2)SC(=S)N1Cc1ccccc1 | 2.3 | 16.6 | 24.7 | -5.9 | 122.1* | 0.4
CS(=O)(=O)Nc1ccc2c(c1)[C@@H]1C[C@H](CC(=O)N3CCc4ccccc4C3)O[C@@H](CO)[C@@H]1O2 | x | x | 12.0 | -6.8[16.7 µM] | x | x
SMILES | Rtt109 Vps75 | Arrestin-AP2 inh | PAX8 inh HTS | Env fusion inh | PfHsp90 set2 | Glyco luc inh
COCCOC(=O)N1C(=O)[C@@]2(c3ccccc31)[C@H](c1ccccc1OCCO)N1[C@H](c3ccccc3)[C@H](c3ccccc3)OC(=O)[C@H]1[C@@H]2C(=O)NC[C@H](O)c1ccccc1 | x | x | 109.2* | -201.8[16.7 µM] | x | x
CCOC(=O)c1cc2c(=Cc3ccc(N(C)C)cc3)c3ccccc3n2[n+]1C | 4.7 | 12.8 | 20.3 | 48.4 | -0.7 | 40.2*
CCCN(CC(=O)Nc1ccccc1C)C(=O)CCl | -3.0 | -23.9 | 60.8* | 23.6 | -7.3 | 0.1
CN(C(=O)c1cccc(NC(=O)Cc2cccc(NC(=O)C3CCCN(C(=O)C4CCCC4)C3)c2)c1)C1CCC1 (stereo not drawn) | -8.1 | 14.7 | 6.2 | 14.5 | -5.9 | -0.3
COC(=O)c1cc(NC2c3ncccc3C(=O)N2Cc2ccccc2)cc(C(=O)OC)c1 (stereo not drawn) | 3.5 | 34.6 | x | x | -8.3 | -3.4
COc1ccc([N+](=O)[O-])cc1NC(=O)CSc1ccccc1 | 0.6 | 6.0 | 6.4 | -12.7 | -7.5 | -2.7
COc1ccc(-c2coc3c(C(=O)NCc4cccc(Cl)c4)cccc23)c(C)c1 | x | x | 38.8 | u | x | -7.5
Cc1ccc(Nc2nc(N)nc(CN3CCN(Cc4ccc5c(c4)OCO5)CC3)n2)cc1Cl | -13.9 | -2.5 | x | 69.0* | x | 0.8
CCOc1ccc(-n2c(=S)sc3c(=O)[nH]c(SCC(=O)NCC4CCCO4)nc32)cc1 (stereo not drawn) | -0.8 | 21.3 | 109.9* | x | 4.1 | 0.5
C(=N\Nc1nc(Nc2ccccc2)nc(N2CCOCC2)n1)/c1c[nH]c2ccccc12 | x | x | x | 69.7* | x | x
COc1ccc(-n2c(-c3ccc(Br)cc3)c[n+]3c2CCC3)cc1 | 1.0 | 7.5 | 80.1* | 35.6 | -5.4 | 0.0
O=C(O)c1ccccc1SC1CC(=O)N(c2cccc3ccccc23)C1=O (stereo not drawn) | 31.5 | 37.3 | 21.1 | 2.8 | u | 2.8
CC(=O)Nc1ccc(-c2ccnc3c2CC(C(=O)NCc2ccccc2)O3)cc1 (stereo not drawn) | x | x | 91.7* | -110.7 | x | 15.7
CC(=O)N1CCN(C(=S)NC(=O)C23CC4CC(CC(C4)C2)C3)CC1 | -4.5 | 41.1 | -9.0 | 1.8 | 8.1 | -0.9
Cc1cccc(C(=O)NC(=S)NNC(=O)Cc2ccccc2)c1 | 5.8 | 42.5 | -31.9 | 17.6 | 108.7* | 1.4
C=C1C(=O)C2=CC1CCC(=O)C1(C)CCC(OC(C)=O)C(C)(C)C1CC2O (stereo not drawn) | -12.4 | 1.8 | 104.8* | -40.7 | -46.4 | -21.7
COCC(=O)N(C)C[C@@H]1Oc2ncc(Br)cc2C(=O)N([C@H](C)CO)C[C@@H]1C | x | x | -12.4 | -20.4[16.7 µM] | x | x
C[C@H]1CCCCO[C@@H](CN(C)S(=O)(=O)c2ccccc2)[C@@H](C)CN([C@@H](C)CO)C(=O)c2cc(NC(=O)NC3CCCCC3)ccc2O1 | x | x | 69.1* | 19.5[16.7 µM] | x | x
COc1ccc(C(C)NC(=O)c2ccc(Br)cc2)cc1OC (stereo not drawn) | -4.1 | -7.2 | 137.9* | x | 47.6 | 1.9
